Reference: ChEMBL document CHEMBL1153423, “Identification and characterization of small molecule inhibitors of a class I histone deacetylase from Plasmodium falciparum” (J Med Chem, 2009)

T1: Histone deacetylase (Plasmodium falciparum, UniProt Q9XYC7)
T1 sequence (Q9XYC7 whole entry): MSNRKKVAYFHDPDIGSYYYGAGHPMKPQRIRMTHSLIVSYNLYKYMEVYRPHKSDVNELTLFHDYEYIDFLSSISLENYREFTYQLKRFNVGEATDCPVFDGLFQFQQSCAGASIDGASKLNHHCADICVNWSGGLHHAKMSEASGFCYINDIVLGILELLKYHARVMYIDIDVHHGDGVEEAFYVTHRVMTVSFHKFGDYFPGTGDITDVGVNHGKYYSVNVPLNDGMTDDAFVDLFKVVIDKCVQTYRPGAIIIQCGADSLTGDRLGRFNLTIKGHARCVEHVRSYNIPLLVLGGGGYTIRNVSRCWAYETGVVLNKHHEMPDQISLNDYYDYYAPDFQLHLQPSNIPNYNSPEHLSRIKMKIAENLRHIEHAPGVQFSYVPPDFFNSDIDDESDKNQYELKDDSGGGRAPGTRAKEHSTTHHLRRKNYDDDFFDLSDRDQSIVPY

B1: Histone deacetylase (Plasmodium falciparum), Q9XYC7 (protein)
chain: T1 sequence (Q9XYC7 whole entry)

Target: T1, Histone deacetylase
Test: Inhibition of Plasmodium falciparum HDAC1 expressed in Drosophila melanogaster S2 cells
Type: cell-based
Details: not given; call rule not given here
Outline: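 Recombinant pfHDAC-1 cDNA carrying a C-terminal HPC4 epitope tag was expressed in Drosophila S2 cells. A stable pool was selected with blasticidin after co-transfection, and the enzyme was purified via the HPC4 tag. Substrate characterisation used the fluorogenic peptide Ac-Leu-Gly-Lys(Ac)-AMC, with a Michaelis–Menten fit.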
`O=C(CCCCCCC(=O)NN/C=C/c1cc(O)ccc1O)NO` showed an IC50 of 110 nM. Molecule `CC(/C=C/C(=O)NO)=C\[C@@H](C)C(=O)c1ccc(N(C)C)cc1` [TRICHOSTATIN] has an IC50 of 0.6 nM. For `O=C(CCCCCC(=O)NN/C=C/c1ccc(-n2ccnc2)cc1)NO`, the IC50 was 15 nM. For `COc1cc(/C=C/NNC(=O)CCCCCC(=O)NO)c(Br)cc1O`, the IC50 was 59 nM. Molecule `O=C(CCCCC(=O)NN/C=C/c1ccc(O)cc1Br)NO` has an IC50 of 106 nM. Molecule `O=C(CCCCCC(=O)NN/C=C/c1ccccc1Cl)NO` has an IC50 of 90 nM. In the case of `O=C(CCCCC(=O)NN/C=C/c1cc(O)ccc1Br)NO`, the IC50 is reported as 89 nM. `O=C1CCc2c(ccc3ccccc23)O1` [SPLITOMICIN] showed an IC50 greater than 10000 nM. With `COc1cc(/C=C/NNC(=O)CCCCC(=O)NO)c(Br)cc1O` the IC50 was 59 nM. `O=C(CCCCCC(=O)NN/C=C/c1cc2c(cc1Br)OCO2)NO` gave an IC50 of 20 nM. In the case of `CN(C)c1ccc(/C=C/NNC(=O)CCCCCC(=O)NO)c(O)c1`, the IC50 is reported as 37 nM. Molecule `O=C(CCCCCC(=O)NN/C=C/c1cccnc1Br)NO` has an IC50 of 36 nM. With `O=C(CCCCCC(=O)NN/C=C/c1cccc(O)c1)NO` the IC50 was 59 nM. `O=C(CCCCCC(=O)NN/C=C/c1cc(O)ccc1Br)NO` gave an IC50 of 49 nM. In the case of `COc1ccc(Br)c(/C=C/NNC(=O)CCCCCC(=O)NO)c1`, the IC50 is reported as 22 nM. `O=C(CCCCCC(=O)NN/C=C/c1c(O)ccc2ccccc12)NO` gave an IC50 of 41 nM. For `O=C(CCCCCC(=O)NN/C=C/c1ccccc1Br)NO`, the IC50 was 37 nM. Molecule `O=C(CCCCCCC(=O)NN/C=C/c1c(O)cc(O)cc1O)NO` has an IC50 of 43 nM.

Tested on: Plasmodium falciparum
Test: Antimalarial activity against Plasmodium falciparum 3D7 by [3H]hypoxanthine uptake
Type: functional, organism-based
Details: not given
In the case of `O=C(CCCCCCC(=O)NN/C=C/c1cc(O)ccc1O)NO`, the IC50 is reported as 142 nM. For `CC(/C=C/C(=O)NO)=C\[C@@H](C)C(=O)c1ccc(N(C)C)cc1` [TRICHOSTATIN], the IC50 was 16 nM. `O=C(CCCCCC(=O)NN/C=C/c1ccc(-n2ccnc2)cc1)NO` showed an IC50 of 57 nM. `COc1cc(/C=C/NNC(=O)CCCCCC(=O)NO)c(Br)cc1O` gave an IC50 of 47 nM. In the case of `O=C(CCCCC(=O)NN/C=C/c1ccc(O)cc1Br)NO`, the IC50 is reported as 53 nM. `Nc1ccccc1NC(=O)c1ccc(CNC(=O)OCc2cccnc2)cc1` [ENTINOSTAT] gave an IC50 greater than 10000 nM. `O=C(CCCCCC(=O)NN/C=C/c1ccccc1Cl)NO` gave an IC50 of 288 nM. `O=C(CCCCC(=O)NN/C=C/c1cc(O)ccc1Br)NO` gave an IC50 of 30 nM. With `O=C1CCc2c(ccc3ccccc23)O1` [SPLITOMICIN] the IC50 was greater than 10000 nM. In the case of `COc1cc(/C=C/NNC(=O)CCCCC(=O)NO)c(Br)cc1O`, the IC50 is reported as 498 nM. `O=C(CCCCCC(=O)NN/C=C/c1cc2c(cc1Br)OCO2)NO` showed an IC50 of 59 nM. Molecule `CN(C)c1ccc(/C=C/NNC(=O)CCCCCC(=O)NO)c(O)c1` has an IC50 of 24 nM. For `O=C(CCCCCC(=O)NN/C=C/c1cccnc1Br)NO`, the IC50 was 22 nM. `O=C(CCCCCC(=O)NN/C=C/c1cccc(O)c1)NO` gave an IC50 of 99 nM. In the case of `O=C(CCCCCC(=O)NN/C=C/c1cc(O)ccc1Br)NO`, the IC50 is reported as 35 nM. For `COc1ccc(Br)c(/C=C/NNC(=O)CCCCCC(=O)NO)c1`, the IC50 was greater than 500 nM. `O=C(CCCCCC(=O)NN/C=C/c1c(O)ccc2ccccc12)NO` gave an IC50 of 20 nM. For `O=C(CCCCCC(=O)NN/C=C/c1ccccc1Br)NO`, the IC50 was 15 nM. `CCC(=O)CCCCC[C@@H]1NC(=O)[C@H]2CCCCN2C(=O)[C@H]([C@@H](C)CC)NC(=O)[C@H](Cc2cn(OC)c3ccccc23)NC1=O` [APICIDIN] gave an IC50 of 33 nM. In the case of `O=C(CCCCCCC(=O)NN/C=C/c1c(O)cc(O)cc1O)NO`, the IC50 is reported as 50 nM. In the case of `Cc1[nH]c2ccccc2c1CCNCc1ccc(/C=C/C(=O)NO)cc1` [PANOBINOSTAT], the IC50 is reported as 21 nM.

Tested on: MM1.S
Test: Inhibition of histone acetylation in human MM1S cells at 0.2 uM relative to untreated control
Type: functional
Details: not given
With `O=C(CCCCCCC(=O)NN/C=C/c1cc(O)ccc1O)NO` the “fold change (FC)” value was 1.1. In the case of `O=C(CCCCCC(=O)NN/C=C/c1ccc(-n2ccnc2)cc1)NO`, the “fold change (FC)” value is reported as 1. With `COc1cc(/C=C/NNC(=O)CCCCCC(=O)NO)c(Br)cc1O` the “fold change (FC)” value was 1. In the case of `O=C(CCCCC(=O)NN/C=C/c1ccc(O)cc1Br)NO`, the “fold change (FC)” value is reported as 1.1. For `O=C(CCCCCC(=O)NN/C=C/c1ccccc1Cl)NO`, the “fold change (FC)” value was 0.9. For `O=C(CCCCC(=O)NN/C=C/c1cc(O)ccc1Br)NO`, the “fold change (FC)” value was 1.1. With `COc1cc(/C=C/NNC(=O)CCCCC(=O)NO)c(Br)cc1O` the “fold change (FC)” value was 1.2. With `O=C(CCCCCC(=O)NN/C=C/c1cc2c(cc1Br)OCO2)NO` the “fold change (FC)” value was 1. With `CN(C)c1ccc(/C=C/NNC(=O)CCCCCC(=O)NO)c(O)c1` the “fold change (FC)” value was 1.2. With `O=C(CCCCCC(=O)NN/C=C/c1cccnc1Br)NO` the “fold change (FC)” value was 0.9. For `O=C(CCCCCC(=O)NN/C=C/c1cccc(O)c1)NO`, the “fold change (FC)” value was 1.2. With `O=C(CCCCCC(=O)NN/C=C/c1cc(O)ccc1Br)NO` the “fold change (FC)” value was 1. In the case of `COc1ccc(Br)c(/C=C/NNC(=O)CCCCCC(=O)NO)c1`, the “fold change (FC)” value is reported as 1.1. With `O=C(CCCCCC(=O)NN/C=C/c1c(O)ccc2ccccc12)NO` the “fold change (FC)” value was 1. For `O=C(CCCCCC(=O)NN/C=C/c1ccccc1Br)NO`, the “fold change (FC)” value was 1.1. In the case of `O=C(CCCCCCC(=O)NN/C=C/c1c(O)cc(O)cc1O)NO`, the “fold change (FC)” value is reported as 1.1.

Tested on: not listed separately
Test: Growth inhibition of human MM1S cells
Type: cell-based
Details: mm1.s
In the case of `O=C(CCCCCCC(=O)NN/C=C/c1cc(O)ccc1O)NO`, the Activity is reported as “Non-toxic”. In the case of `O=C(CCCCCC(=O)NN/C=C/c1ccc(-n2ccnc2)cc1)NO`, the Activity is reported as “Non-toxic”. For `COc1cc(/C=C/NNC(=O)CCCCCC(=O)NO)c(Br)cc1O`, the Activity was “Non-toxic”. In the case of `O=C(CCCCC(=O)NN/C=C/c1ccc(O)cc1Br)NO`, the Activity is reported as “Non-toxic”. With `O=C(CCCCCC(=O)NN/C=C/c1ccccc1Cl)NO` the Activity was “Non-toxic”. With `O=C(CCCCC(=O)NN/C=C/c1cc(O)ccc1Br)NO` the Activity was “Non-toxic”. In the case of `COc1cc(/C=C/NNC(=O)CCCCC(=O)NO)c(Br)cc1O`, the Activity is reported as “Non-toxic”. With `O=C(CCCCCC(=O)NN/C=C/c1cc2c(cc1Br)OCO2)NO` the Activity was “Non-toxic”. With `CN(C)c1ccc(/C=C/NNC(=O)CCCCCC(=O)NO)c(O)c1` the Activity was “Non-toxic”. With `O=C(CCCCCC(=O)NN/C=C/c1cccnc1Br)NO` the Activity was “Non-toxic”. For `O=C(CCCCCC(=O)NN/C=C/c1cccc(O)c1)NO`, the Activity was “Non-toxic”. With `O=C(CCCCCC(=O)NN/C=C/c1cc(O)ccc1Br)NO` the Activity was “Non-toxic”. For `COc1ccc(Br)c(/C=C/NNC(=O)CCCCCC(=O)NO)c1`, the Activity was “Non-toxic”. With `O=C(CCCCCC(=O)NN/C=C/c1c(O)ccc2ccccc12)NO` the Activity was “Non-toxic”. In the case of `O=C(CCCCCC(=O)NN/C=C/c1ccccc1Br)NO`, the Activity is reported as “Non-toxic”. For `O=C(CCCCCCC(=O)NN/C=C/c1c(O)cc(O)cc1O)NO`, the Activity was “Non-toxic”.

Substrate: CC(=O)NCCCC[C@H](NC(=O)CNC(=O)[C@H](CC(C)C)NC(C)=O)C(=O)Nc1ccc2c(C)cc(=O)oc2c1
Test: (§1) Activity of Plasmodium falciparum HDAC1 expressed in Drosophila melanogaster S2 cells by Michaelis-Menten method
Type: cell-based
Details: not given
Outline: (§2)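 pfHDAC-1 cDNA with a C-terminal HPC4 epitope tag was expressed in a stable blasticidin-selected Drosophila S2 pool and purified through the tag. Activity was measured on the acetyl-lysine AMC peptide substrates Ac-Leu-Gly-Lys(Ac)-AMC and Boc-Lys(trifluoroacetyl)-AMC. kcat and apparent Km were obtained by fitting the Michaelis–Menten model to the rate data.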
Molecule B1 has a Km of 30 µM and a kcat of 0.19 s⁻¹.

Substrate: Cc1cc(=O)oc2cc(NC(=O)[C@H](CCCCNC(=O)C(F)(F)F)NC(=O)OC(C)(C)C)ccc12
Test: as §1
Type: cell-based
Details: not given
Outline: as §2
With B1 the Km was “Not Active” and the kcat was “Not Active”.
